Source: ChEMBL document CHEMBL2146397, “The Substrate-Activity-Screening methodology applied to receptor tyrosine kinases: a proof-of-concept study” (Eur J Med Chem, 2012)
Peptide text beside a SMILES is read from it.

Molecular target: Insulin-like growth factor 1 receptor (Homo sapiens, UniProt P08069)
Assay: Activity at pre-activated human GST-His6-tagged IGF-1R expressed in Sf9 cells assessed as initial phosphorylation rate at 10 uM measured every 2 mins for 60 mins by Michaelis-Menten constant based ADP Quest assay
Procedure, shortened: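 Reaction buffer was the same plus 0.1 mg/mL BSA, with kinase, peptide substrate and detection reagents. Started with ATP; fluorescence read every 2 min for 60 min; 3 independent experiments.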

Chain of Insulin-like growth factor 1 receptor (P08069 31-736 limits assumed): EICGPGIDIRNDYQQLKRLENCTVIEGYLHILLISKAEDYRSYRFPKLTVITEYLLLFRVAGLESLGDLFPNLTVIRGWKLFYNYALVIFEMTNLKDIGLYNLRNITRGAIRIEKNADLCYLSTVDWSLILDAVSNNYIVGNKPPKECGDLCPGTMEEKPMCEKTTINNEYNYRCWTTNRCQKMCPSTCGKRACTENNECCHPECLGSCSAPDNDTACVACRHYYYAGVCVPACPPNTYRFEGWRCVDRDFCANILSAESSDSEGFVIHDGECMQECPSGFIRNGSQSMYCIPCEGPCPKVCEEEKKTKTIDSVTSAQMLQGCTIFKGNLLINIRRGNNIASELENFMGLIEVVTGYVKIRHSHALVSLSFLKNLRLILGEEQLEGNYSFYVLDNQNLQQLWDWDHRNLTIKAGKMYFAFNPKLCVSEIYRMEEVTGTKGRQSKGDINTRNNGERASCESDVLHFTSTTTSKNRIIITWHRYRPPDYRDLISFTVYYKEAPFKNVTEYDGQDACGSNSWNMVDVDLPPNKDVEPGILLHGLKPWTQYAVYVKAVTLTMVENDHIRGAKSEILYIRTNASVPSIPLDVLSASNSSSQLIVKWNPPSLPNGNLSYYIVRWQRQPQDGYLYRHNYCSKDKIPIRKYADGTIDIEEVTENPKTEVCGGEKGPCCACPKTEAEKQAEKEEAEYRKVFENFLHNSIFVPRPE
Chain of Insulin-like growth factor 1 receptor (P08069 741-1367 limits assumed): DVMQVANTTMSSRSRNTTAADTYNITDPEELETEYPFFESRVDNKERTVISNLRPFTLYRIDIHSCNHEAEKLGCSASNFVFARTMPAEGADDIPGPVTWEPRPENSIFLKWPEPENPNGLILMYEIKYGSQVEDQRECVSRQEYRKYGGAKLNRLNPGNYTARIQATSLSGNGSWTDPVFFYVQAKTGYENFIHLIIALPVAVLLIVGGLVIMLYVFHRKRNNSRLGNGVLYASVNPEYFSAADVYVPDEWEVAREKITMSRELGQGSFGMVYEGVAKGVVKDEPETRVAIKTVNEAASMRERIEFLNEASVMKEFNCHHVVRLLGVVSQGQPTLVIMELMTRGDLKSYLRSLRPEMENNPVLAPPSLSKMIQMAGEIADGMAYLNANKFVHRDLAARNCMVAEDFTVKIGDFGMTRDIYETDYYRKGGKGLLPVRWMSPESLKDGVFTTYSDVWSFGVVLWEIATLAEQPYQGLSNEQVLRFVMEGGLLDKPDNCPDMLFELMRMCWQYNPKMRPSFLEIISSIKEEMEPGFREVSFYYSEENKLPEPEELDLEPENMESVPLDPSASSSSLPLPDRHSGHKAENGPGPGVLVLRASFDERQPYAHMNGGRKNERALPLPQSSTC

## CNC(=O)[C@H](Cc1c[nH]c2ccccc12)NC(=O)[C@H](CCC(=O)O)NC(=O)[C@H](Cc1ccccc1)NC(=O)[C@H](Cc1ccc(O)cc1)NC(=O)[C@@H]1CCC[C@H]1C(=O)O (HELM PEPTIDE1{[O=C(O)[C@@H]1CCC[C@H]1C(=O)[*:2]].Y.F.E.W.[CN[*:1]]}$$$$V2.0)
  Activity: 5.4 nM/s

## CNC(=O)[C@H](Cc1ccccc1)NC(=O)[C@H](CCC(=O)O)NC(=O)[C@H](Cc1ccccc1)NC(=O)[C@H](Cc1ccc(O)cc1)NC(=O)[C@H]1CCCC[C@@H]1C(=O)O (HELM PEPTIDE1{[O=C(O)[C@H]1CCCC[C@@H]1C(=O)[*:2]].Y.F.E.F.[CN[*:1]]}$$$$V2.0)
  Activity: 5.2 nM/s

## CNC(=O)[C@H](Cc1ccccc1)NC(=O)[C@H](CCC(=O)O)NC(=O)[C@H](Cc1ccccc1)NC(=O)[C@H](Cc1ccc(O)cc1)NC(=O)[C@@H]1CCCC[C@@H]1C(=O)O (HELM PEPTIDE1{[O=C(O)[C@H]1CCCC[C@H]1C(=O)[*:2]].Y.F.E.F.[CN[*:1]]}$$$$V2.0)
  Activity: 1.1 nM/s

## CNC(=O)[C@H](Cc1ccccc1)NC(=O)[C@H](CCC(=O)O)NC(=O)[C@H](Cc1ccccc1)NC(=O)[C@H](Cc1ccc(O)cc1)NC(=O)[C@H]1CCC[C@@H]1C(=O)O (HELM PEPTIDE1{[O=C(O)[C@H]1CCC[C@@H]1C(=O)[*:2]].Y.F.E.F.[CN[*:1]]}$$$$V2.0)
  Activity: 0.24 nM/s

## CNC(=O)[C@H](Cc1c[nH]c2ccccc12)NC(=O)[C@H](CCC(=O)O)NC(=O)[C@H](Cc1ccccc1)NC(=O)[C@H](Cc1ccc(O)cc1)NC(=O)[C@H]1CCC[C@@H]1C(=O)O (HELM PEPTIDE1{[O=C(O)[C@H]1CCC[C@@H]1C(=O)[*:2]].Y.F.E.W.[CN[*:1]]}$$$$V2.0)
  Activity: 0.84 nM/s

## CNC(=O)[C@H](Cc1ccccc1)NC(=O)[C@H](CCC(=O)O)NC(=O)[C@H](Cc1ccccc1)NC(=O)[C@H](Cc1ccc(O)cc1)NC(=O)c1ccccc1[N+](=O)[O-] (HELM PEPTIDE1{[O=C(c1ccccc1[N+](=O)[O-])[*:2]].Y.F.E.F.[CN[*:1]]}$$$$V2.0)
  Activity: 4.6 nM/s

## CNC(=O)[C@H](Cc1c[nH]c2ccccc12)NC(=O)[C@H](CCC(=O)O)NC(=O)[C@H](Cc1ccccc1)NC(=O)[C@H](Cc1ccc(O)cc1)NC(=O)c1ccccc1[N+](=O)[O-] (HELM PEPTIDE1{[O=C(c1ccccc1[N+](=O)[O-])[*:2]].Y.F.E.W.[CN[*:1]]}$$$$V2.0)
  Activity: 3.3 nM/s

## CNC(=O)[C@H](Cc1ccccc1)NC(=O)[C@H](CCC(=O)O)NC(=O)[C@H](Cc1ccccc1)NC(=O)[C@H](Cc1ccc(O)cc1)NC(=O)[C@H](CC(=O)O)NC(C)=O (HELM PEPTIDE1{[ac].D.Y.F.E.F.[CN[*:1]]}$$$$V2.0)
  Activity: 1.7 nM/s

## CNC(=O)[C@H](Cc1c[nH]c2cc(Cl)ccc12)NC(=O)[C@H](CCC(=O)O)NC(=O)[C@H](Cc1ccccc1)NC(=O)[C@H](Cc1ccc(O)cc1)NC(=O)[C@H](CC(=O)O)NC(C)=O (HELM PEPTIDE1{[ac].D.Y.F.E.[O=C([C@H](Cc1c[nH]c2cc(Cl)ccc12)N[*:1])[*:2]].[CN[*:1]]}$$$$V2.0)
  Activity: 6.7 nM/s

## CNC(=O)[C@H](Cc1ccc2ccccc2c1)NC(=O)[C@H](CCC(=O)O)NC(=O)[C@H](Cc1ccccc1)NC(=O)[C@H](Cc1ccc(O)cc1)NC(=O)[C@H](CC(=O)O)NC(C)=O (HELM PEPTIDE1{[ac].D.Y.F.E.[O=C([C@H](Cc1ccc2ccccc2c1)N[*:1])[*:2]].[CN[*:1]]}$$$$V2.0)
  Activity: 3.4 nM/s

## CNC(=O)[C@H](Cc1ccc(Cl)c(Cl)c1)NC(=O)[C@H](CCC(=O)O)NC(=O)[C@H](Cc1ccccc1)NC(=O)[C@H](Cc1ccc(O)cc1)NC(=O)[C@H](CC(=O)O)NC(C)=O (HELM PEPTIDE1{[ac].D.Y.F.E.[O=C([C@H](Cc1ccc(Cl)c(Cl)c1)N[*:1])[*:2]].[CN[*:1]]}$$$$V2.0)
  Activity: 2.1 nM/s

## CNC(=O)[C@H](Cc1ccc(Cl)cc1)NC(=O)[C@H](CCC(=O)O)NC(=O)[C@H](Cc1ccccc1)NC(=O)[C@H](Cc1ccc(O)cc1)NC(=O)[C@H](CC(=O)O)NC(C)=O (HELM PEPTIDE1{[ac].D.Y.F.E.[O=C([C@H](Cc1ccc(Cl)cc1)N[*:1])[*:2]].[CN[*:1]]}$$$$V2.0)
  Activity: 2.6 nM/s
